According to ChEMBL document CHEMBL4387756, “Discovery of DC_H31 as potential mutant IDH1 inhibitor through NADPH-based high throughput screening” (Bioorg Med Chem, 2019):
The source made the active and inactive calls. No cut-off for these calls is given here.

Key:
[1] = target: T1, Isocitrate dehydrogenase [NADP] cytoplasmic (Homo sapiens, UniProt O75874); test: Inhibition of N-terminal 6-His-tagged wild type IDH1 (unknown origin) expressed in Escherichia coli BL21 cells using alpha-KG as substrate in presence of NADPH incubated for 40 mins by fluorescence assay
[2] = target: T2, Isocitrate dehydrogenase [NADP] cytoplasmic (Homo sapiens, UniProt O75874, R132C); test: Inhibition of N-terminal 6-His-tagged IDH1 R132C mutant (unknown origin) expressed in Escherichia coli BL21 cells using alpha-KG as substrate in presence of NADPH incubated for 40 mins by fluorescence assay
Summary of the method: (§1)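 His-tagged-free description: E. coli BL21 expressed, affinity-purified enzyme, 100 nmol/L R132H or 20 nmol/L R132C. Remaining NADPH was read by fluorescence (ex 355/em 460 nm). Dose-response started at 50 µmol/L, seven dilution steps. IC50 is the mean of three determinations.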

[3] = target: T3, Isocitrate dehydrogenase [NADP] cytoplasmic (Homo sapiens, UniProt O75874, R132H); test: Inhibition of N-terminal 6-His-tagged IDH1 R132H mutant (unknown origin) expressed in Escherichia coli BL21 cells using alpha-KG as substrate in presence of NADPH incubated for 40 mins by fluorescence assay; summary of the method: as §1
[4] = target: T1, Isocitrate dehydrogenase [NADP] cytoplasmic; test: Binding affinity to N-terminal 6-His-tagged wild type IDH1 (unknown origin) expressed in BL21 cells assessed as equilibrium dissociation constant by SPR assay
Summary of the method: (§2)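 Assay ran on a Biacore T200 at 25 °C in HBS (10 mmol/L HEPES pH 7.4, 150 mmol/L NaCl, 0.1% DMSO). Bacterially expressed, affinity-purified protein was diluted in 10 mmol/L sodium acetate and amine-coupled to a CM5 chip. Analyte ranged 25–0.78 µmol/L for R132H/C and 50–1.56 µmol/L for WT, flowed at 30 µL/min. Association 120 s, dissociation 150 s. KD from a steady-state model.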

[5] = target: T2, Isocitrate dehydrogenase [NADP] cytoplasmic; test: Binding affinity to N-terminal 6-His-tagged IDH1 R132C mutant (unknown origin) expressed in BL21 cells assessed as equilibrium dissociation constant by SPR assay; summary of the method: as §2
[6] = target: T3, Isocitrate dehydrogenase [NADP] cytoplasmic; test: Binding affinity to N-terminal 6-His-tagged IDH1 R132H mutant (unknown origin) expressed in BL21 cells assessed as equilibrium dissociation constant by SPR assay; summary of the method: as §2
HT-1080 = test: Antiproliferation activity against human HT1080 cells assessed as reduction in cell viability after 72 hrs by Cell Titer-Glo luminescent assay; settings: HT-1080, 72 h
U-87 MG = test: Antiproliferation activity against human U87MG cells assessed as reduction in cell viability after 72 hrs by Cell Titer-Glo luminescent assay; format: functional, cell-based, U-87MG ATCC
Summary of the method: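 HT1080 (endogenous IDH1-R132C) and U-87 MG cells kept in DMEM with 10% FBS and 1% penicillin/streptomycin at 37 °C, 5% CO2. Cells were seeded in 96-well plates and, after attachment, exposed to a concentration range for 72 h in triplicate with matched DMSO control. Viable fraction was read by CellTiter-Glo luminescence. IC50 came from a nonlinear curve fit.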

[7] = Selectivity ratio of IC50 for human HT1080 cells to IC50 for human U87MG cells; format: functional
[8] = tested on: Isocitrate dehydrogenase [NADP] cytoplasmic (Homo sapiens), O75874 [R132C]; test: Inhibition of IDH1 R132C mutant in human HT1080 cells assessed as induction of differentiation by measuring decrease in SOX2 mRNA expression at 1 umol/L after 6 days by qRT-PCR analysis; format: cell-based
Summary of the method: (§3)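 HT1080 cells in 6-well plates were exposed to 1 µmol/L compound or DMSO for 6 days. RNA was extracted with Trizol, reverse transcribed, and SOX2 and GFAP expression measured by SYBR Green real-time PCR. Values are mean ±SD of three replicates.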

[9] = tested on: Isocitrate dehydrogenase [NADP] cytoplasmic (Homo sapiens), O75874 [R132C]; test: Inhibition of IDH1 R132C mutant in human HT1080 cells assessed as induction of differentiation by measuring increase in GFAP mRNA expression at 1 umol/L after 6 days by qRT-PCR analysis; format: cell-based; summary of the method: as §3
[10] = tested on: Isocitrate dehydrogenase [NADP] cytoplasmic (Homo sapiens), O75874 [R132C]; test: Inhibition of IDH1 R132C mutant in human HT1080 cells assessed as induction of differentiation by measuring increase in GFAP protein expression after at 0.125 to 1 umol/L 6 days by Western blot analysis; format: cell-based
Summary of the method: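 HT1080 cells in 6-well plates received indicated concentrations or DMSO for 6 days after attachment. BCA-quantified lysates were resolved on 12% SDS-PAGE and transferred to nitrocellulose. Membranes were blocked in 5% milk, probed overnight at 4 °C with anti-GFAP and anti-GAPDH, then with HRP secondary for 2 h, and detected by ECL.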

Chain of Isocitrate dehydrogenase [NADP] cytoplasmic (Homo sapiens), O75874 [R132C] (O75874 whole entry R132C): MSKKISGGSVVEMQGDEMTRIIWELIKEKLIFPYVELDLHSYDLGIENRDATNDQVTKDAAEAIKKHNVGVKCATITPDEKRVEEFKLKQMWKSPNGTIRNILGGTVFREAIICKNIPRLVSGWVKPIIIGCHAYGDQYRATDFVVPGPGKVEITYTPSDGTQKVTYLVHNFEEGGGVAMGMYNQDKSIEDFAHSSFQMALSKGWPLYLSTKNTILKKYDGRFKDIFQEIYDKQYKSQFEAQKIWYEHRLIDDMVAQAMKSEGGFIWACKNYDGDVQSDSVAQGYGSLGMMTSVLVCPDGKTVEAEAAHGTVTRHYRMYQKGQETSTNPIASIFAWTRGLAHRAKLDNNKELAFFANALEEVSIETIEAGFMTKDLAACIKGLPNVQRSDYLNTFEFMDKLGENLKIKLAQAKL
T3 sequence (O75874 2-414 R132H limits assumed): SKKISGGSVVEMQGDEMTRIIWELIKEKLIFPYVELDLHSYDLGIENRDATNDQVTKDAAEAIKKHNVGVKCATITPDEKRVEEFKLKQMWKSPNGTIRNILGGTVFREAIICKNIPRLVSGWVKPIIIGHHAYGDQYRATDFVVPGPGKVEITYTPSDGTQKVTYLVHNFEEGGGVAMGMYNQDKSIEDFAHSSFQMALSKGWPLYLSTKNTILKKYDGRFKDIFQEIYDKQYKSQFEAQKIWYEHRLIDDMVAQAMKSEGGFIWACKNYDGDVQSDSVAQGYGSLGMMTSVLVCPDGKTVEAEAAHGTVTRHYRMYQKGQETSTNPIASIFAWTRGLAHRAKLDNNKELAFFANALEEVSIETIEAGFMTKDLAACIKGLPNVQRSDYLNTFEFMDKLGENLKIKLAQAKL
T1 sequence (O75874 whole entry): as the sequence (O75874 whole entry R132C) above, with C132R counted along it
T2 sequence (O75874 2-414 R132C limits assumed): as the sequence (O75874 2-414 R132H limits assumed) above, with H131C counted along it

Q: For `CC(C)(C)c1cc(C(c2ccccn2)N2CCN(C(C)(C)C)CC2)cc(C(C)(C)C)c1O` (stereo not drawn), which IC50 [1] is on record?
A: Its IC50 is 8.5 µM.

Q: And the IC50 [2]?
A: The IC50 was 9 µM.

Q: What about the IC50 [3] of the same molecule?
A: The IC50 was > 50 µM.

Q: For `CC(C)(C)c1cc(C(SC2CCCCC2)c2ccccn2)cc(C(C)(C)C)c1O` (stereo not drawn), which IC50 [1] is on record?
A: Its IC50 is > 50 µM.

Q: What about the IC50 [2] of the same molecule?
A: Its IC50 is > 50 µM.

Q: And the IC50 [3]?
A: The IC50 was > 50 µM.

Q: For `Cc1cccnc1C(c1cc(C(C)(C)C)c(O)c(C(C)(C)C)c1)N1CCOCC1` (stereo not drawn), which IC50 [1] is on record?
A: The IC50 was 0.8 µM.

Q: What about the IC50 [2] of the same molecule?
A: Its IC50 is 4.7 µM.

Q: And the IC50 [3]?
A: Its IC50 is 20 µM.

Q: For `CC(C)(C)c1cc(C(c2ccccn2)N2CCOCC2)cc(C(C)(C)C)c1` (stereo not drawn), which IC50 [1] is on record?
A: Its IC50 is > 50 µM.

Q: What about the IC50 [2] of the same molecule?
A: Its IC50 is > 50 µM.

Q: And the IC50 [3]?
A: The IC50 was > 50 µM.

Q: Which IC50 [1] does the source give for `CC(C)(C)c1cc(C(c2ccccn2)N2CCN(CC3CC3)CC2)cc(C(C)(C)C)c1O` (stereo not drawn) here?
A: Its IC50 is 31 µM.

Q: And the IC50 [2]?
A: The IC50 was 18 µM.

Q: And the IC50 [3]?
A: Its IC50 is > 50 µM.

Q: With `CCCCN1CCN(C(c2cc(C(C)(C)C)c(O)c(C(C)(C)C)c2)c2ccccn2)CC1` (stereo not drawn) as the molecule, how does the IC50 [1] read?
A: The IC50 was 12.8 µM.

Q: And the IC50 [2]?
A: Its IC50 is 9 µM.

Q: And the IC50 [3]?
A: Its IC50 is > 50 µM.

Q: For `CN1CCN(C(c2cc(C(C)(C)C)c(O)c(C(C)(C)C)c2)c2ccccn2)CC1` (stereo not drawn), which IC50 [1] is on record?
A: Its IC50 is 50 µM.

Q: And the IC50 [2]?
A: The IC50 was 4.9 µM.

Q: What about the IC50 [3] of the same molecule?
A: The IC50 was 3 µM.

Q: Which IC50 [1] does the source give for `Cc1cccc(C(c2cc(C(C)(C)C)c(O)c(C(C)(C)C)c2)N2CCOCC2)n1` (stereo not drawn) here?
A: The IC50 was > 50 µM.

Q: What about the IC50 [2] of the same molecule?
A: The IC50 was > 50 µM.

Q: And the IC50 [3]?
A: Its IC50 is > 50 µM.

Q: For `CC(C)N1CCN(C(c2cc(C(C)(C)C)c(O)c(C(C)(C)C)c2)c2ccccn2)CC1` (stereo not drawn), which IC50 [1] is on record?
A: The IC50 was 3 µM.

Q: What about the IC50 [2] of the same molecule?
A: Its IC50 is 7 µM.

Q: What about the IC50 [3] of the same molecule?
A: Its IC50 is 4.76 µM.

Q: Which IC50 [1] does the source give for `CC(C)(C)c1cc(C(c2ccccn2)N2CCN(c3ccccc3)CC2)cc(C(C)(C)C)c1O` (stereo not drawn) here?
A: Its IC50 is > 50 µM.

Q: And the IC50 [2]?
A: The IC50 was > 50 µM.

Q: And the IC50 [3]?
A: The IC50 was > 50 µM.

Q: Which IC50 [1] does the source give for `CN1CCN(C(c2cc(C(C)(C)C)cc(C(C)(C)C)c2)c2ccccn2)CC1` (stereo not drawn) here?
A: Its IC50 is > 50 µM.

Q: And the IC50 [2]?
A: The IC50 was > 50 µM.

Q: And the IC50 [3]?
A: Its IC50 is > 50 µM.

Q: What does the source list for `CC(C)(C)c1cc(C(c2ccccn2)N2CCOCC2)cc(C(C)(C)C)c1O` (stereo not drawn)?
A: IC50 [1]: 43.7 µM; IC50 [2]: 2.7 µM; IC50 [3]: 0.41 µM; Kd [4]: > 50 µM; Kd [5]: 0.72 µM; Kd [6]: 3.8 µM; IC50 (HT-1080): 5 µM; IC50 (U-87 MG): 48.7 µM; Ratio IC50 [7]: 10; inhibition [8]: Active; inhibition [9]: Active; inhibition [10]: Active

Q: Which IC50 [1] does the source give for `CC(C)(C)c1cc(C(OC2CCCCC2)c2ccccn2)cc(C(C)(C)C)c1O` (stereo not drawn) here?
A: The IC50 was > 50 µM.

Q: And the IC50 [2]?
A: Its IC50 is > 50 µM.

Q: And the IC50 [3]?
A: Its IC50 is > 50 µM.

Q: Which IC50 [1] does the source give for `CC(C)(C)c1cc(C(c2ccccn2)N2CCN(C3CCCCC3)CC2)cc(C(C)(C)C)c1O` (stereo not drawn) here?
A: The IC50 was > 50 µM.

Q: What about the IC50 [2] of the same molecule?
A: The IC50 was > 50 µM.

Q: And the IC50 [3]?
A: Its IC50 is > 50 µM.

Q: Which IC50 [1] does the source give for `CC(C)(C)c1cc(C(c2cccc(F)c2)N2CCOCC2)cc(C(C)(C)C)c1O` (stereo not drawn) here?
A: Its IC50 is > 50 µM.

Q: What about the IC50 [2] of the same molecule?
A: The IC50 was > 50 µM.

Q: What about the IC50 [3] of the same molecule?
A: The IC50 was > 50 µM.

Q: Which IC50 [3] does the source give for `Cc1ccccc1C(C(=O)NC1CCCCC1)N(C(=O)Cn1ccnc1C)c1cccc(F)c1` (stereo not drawn) here?
A: Its IC50 is 0.082 µM.

Q: What does the source list for `CCN1CCN(C(c2cc(C(C)(C)C)c(O)c(C(C)(C)C)c2)c2ccccn2)CC1` (stereo not drawn)?
A: IC50 [1]: 6.4 µM; IC50 [2]: 4.8 µM; IC50 [3]: 12 µM
